One data set deals with Human adenovirus 2. Description: Antiviral activity against Human adenovirus 2 infected in HEL cells assessed as inhibition of virus-induced cytopathicity. Type of data set: functional, cell-based. The note with it: Human mastadenovirus C. A general note: Cytopathic effects are the visible damage that an infection or toxin causes in cultured cells.
A short description of data set [1]: Cytotoxicity against HEL cells assessed as alteration of cell morphology after 3 days by microscopic analysis. Type of data set: toxicity, cell-based. As to conditions: human. The essentials:
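HEL cell cultures were checked by microscopy for compound cytotoxicity, reported as MCC. The highest concentration tested was […].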

Data set [2] has as its system Vaccinia virus. The data set can be described thus: Antiviral activity against Vaccinia virus infected in HEL cells assessed as inhibition of virus-induced cytopathicity. It is filed as functional, cell-based. As to conditions: Orthopoxvirus vaccinia.
For data set [3], the system named is Vaccinia virus. The data set can be described thus: Potency index, ratio of brivudin EC50 against Vaccinia virus infected in HEL cells to compound EC50 against Vaccinia virus infected in HEL cells. It is filed as functional, Orthopoxvirus vaccinia.
Data set [4] concerns Vaccinia virus. The data set can be described thus: Potency index, ratio of cidofovir EC50 against Vaccinia virus infected in HEL cells to compound EC50 against Vaccinia virus infected in HEL cells. Type of data set: functional, Orthopoxvirus vaccinia.

Structures are written as SMILES. Bounds are passed on as bounds.

The values below come from ChEMBL document CHEMBL3864138, “First discovery of novel 3-hydroxy-quinazoline-2,4(1H,3H)-diones as specific anti-vaccinia and adenovirus agents via 'privileged scaffold' refining approach” (Bioorg Med Chem Lett, 2016).

In general, EC50 refers to the concentration needed to bring the measured effect to its halfway point. On to `CCn1c(=O)n(O)c(=O)c2cc(-c3cn(Cc4ccccc4F)nn3)ccc21`, for which the EC50 in the data set with Human adenovirus 2 is 6.5 µM; in the data set on Vaccinia virus [2], over 100 µM. Besides, the MCC at 72 h in data set [1] was over 100 µM.
Turning to `Cn1c(=O)n(O)c(=O)c2cc(-c3cn(Cc4c(F)cccc4F)nn3)ccc21`, the EC50 in the data set on Human adenovirus 2 and with Vaccinia virus [2] was over 100 µM in each case. Also, in data set [1], the MCC at 72 h was found to be 100 µM.
With `CCn1c(=O)n(O)c(=O)c2cc(-c3cn(Cc4ccc(F)c(F)c4)nn3)ccc21`, the EC50 in the data set with Human adenovirus 2 is over 100 µM; in the data set with Vaccinia virus [2], 1.9 µM. For the same molecule, in data set [1], the MCC at 72 h was 20 µM.
`Cn1c(=O)n(O)c(=O)c2cc(-c3cn(Cc4ccc([N+](=O)[O-])cc4)nn3)ccc21`: the values for the EC50 in the data set on Human adenovirus 2 and with Vaccinia virus [2] were over 100 µM and 2.4 µM, respectively. Further, the MCC at 72 h in data set [1] is over 100 µM.
For the molecule `CCn1c(=O)n(O)c(=O)c2cc(-c3cn(Cc4ccc([N+](=O)[O-])cc4)nn3)ccc21`, the EC50 in the data set with Human adenovirus 2 was over 100 µM; with Vaccinia virus [2], 1.7 µM. In data set [1], the MCC at 72 h was over 100 µM. Also, the “Ratio EC50” value is 8 - 15 in the data set with Vaccinia virus [3] and 15 in the data set with Vaccinia virus [4].
Consider `Cc1cn([C@H]2C[C@H](F)[C@@H](CO)O2)c(=O)[nH]c1=O` [ALOVUDINE], for which the EC50 with Human adenovirus 2 amounted to 10 µM. Moreover, the MCC at 72 h in data set [1] was over 250 µM.
Consider `Cn1c(=O)n(O)c(=O)c2cc(-c3cn(Cc4cccc(F)c4)nn3)ccc21`, for which the concentration giving a half-maximal response (EC50) in the data set on Human adenovirus 2 and in the data set on Vaccinia virus [2] was over 100 µM each time. For the same molecule, the MCC at 72 h in data set [1] was over 100 µM.
On to `CCn1c(=O)n(O)c(=O)c2cc(-c3cn(Cc4ccccc4)nn3)ccc21`, for which the EC50 with Human adenovirus 2 was 12 µM; in the data set with Vaccinia virus [2] it was over 100 µM. The MCC at 72 h in data set [1] was over 100 µM.
For the molecule `Cn1c(=O)n(O)c(=O)c2cc(-c3cn(Cc4ccccc4F)nn3)ccc21`, the EC50 in the data set on Human adenovirus 2 and in the data set with Vaccinia virus [2] was over 100 µM throughout. Moreover, in data set [1], the MCC at 72 h was over 100 µM.
Regarding `Cn1c(=O)n(O)c(=O)c2cc(-c3cn(Cc4ccc(F)cc4F)nn3)ccc21`, the EC50 in the data set on Human adenovirus 2 and with Vaccinia virus [2] was over 100 µM each time. For the same molecule, the MCC at 72 h in data set [1] stood at 100 µM.
Turning to `CCn1c(=O)n(O)c(=O)c2cc(-c3cn(Cc4c(Cl)cccc4Cl)nn3)ccc21`, the EC50 in the data set on Human adenovirus 2 and in the data set with Vaccinia virus [2] was over 100 µM in each case. Besides, the MCC at 72 h in data set [1] was over 100 µM.
As to `CCn1c(=O)n(O)c(=O)c2cc(-c3cn(Cc4cc(F)ccc4F)nn3)ccc21`, the EC50 with Human adenovirus 2 and in the data set with Vaccinia virus [2] was over 100 µM in each case. The MCC at 72 h in data set [1] was determined as 20 µM.
In the case of `Cn1c(=O)n(O)c(=O)c2cc(-c3cn(Cc4ccc(F)c(F)c4)nn3)ccc21`, the EC50 is over 100 µM with Human adenovirus 2 and 5 µM with Vaccinia virus [2]. In data set [1], the MCC at 72 h turned out to be 100 µM.
With `CCn1c(=O)n(O)c(=O)c2cc(-c3cn(Cc4ccccc4C)nn3)ccc21`, the EC50 in the data set with Human adenovirus 2 and in the data set with Vaccinia virus [2] was over 100 µM in each case. In data set [1], the MCC at 72 h came to 20 µM.
Take `Cc1ccccc1Cn1cc(-c2ccc3c(c2)c(=O)n(O)c(=O)n3C)nn1`: the EC50 in the data set on Human adenovirus 2 and in the data set on Vaccinia virus [2] was over 100 µM each time. Further, the MCC at 72 h in data set [1] was determined as 100 µM.
With `CCn1c(=O)n(O)c(=O)c2cc(-c3cn(Cc4ccc(F)cc4)nn3)ccc21`, the EC50 with Human adenovirus 2 and with Vaccinia virus [2] was over 100 µM each time. Also, in data set [1], the MCC at 72 h was determined as 100 µM.
`O=c1[nH]c(=O)n([C@H]2C[C@H](O)[C@@H](CO)O2)cc1/C=C/Br` [BRIVUDINE]: the MCC at 72 h in data set [1] was over 250 µM. In addition, the EC50 with Vaccinia virus [2] was determined as 15 µM.
As for `CCn1c(=O)n(O)c(=O)c2cc(-c3cn(Cc4ccc(F)cc4F)nn3)ccc21`, the EC50 in the data set on Human adenovirus 2 and with Vaccinia virus [2] was over 100 µM in each case. In addition, the MCC at 72 h in data set [1] amounted to 20 µM.
As to `Nc1ccn([C@H]2CC[C@@H](CO)O2)c(=O)n1` [ZALCITABINE], in the data set on Human adenovirus 2, the EC50 was 7.2 µM. The MCC at 72 h in data set [1] is over 250 µM.
On to `Cn1c(=O)n(O)c(=O)c2cc(-c3cn(Cc4ccc(C#N)cc4)nn3)ccc21`, for which the EC50 with Human adenovirus 2 and in the data set on Vaccinia virus [2] was over 100 µM in each case. In data set [1], the MCC at 72 h is over 100 µM.
Turning to `CCn1c(=O)n(O)c(=O)c2cc(-c3cn(Cc4c(F)cccc4F)nn3)ccc21`, the EC50 with Human adenovirus 2 was 8 µM; in the data set on Vaccinia virus [2], over 100 µM. Further, the MCC at 72 h in data set [1] is over 100 µM.
For `Cn1c(=O)n(O)c(=O)c2cc(-c3cn(Cc4cc(F)ccc4F)nn3)ccc21`, the EC50 with Human adenovirus 2 and with Vaccinia virus [2] was over 100 µM throughout. Moreover, in data set [1], the MCC at 72 h was over 100 µM.
For the molecule `CCn1c(=O)n(O)c(=O)c2cc(-c3cn(Cc4ccc(C#N)cc4)nn3)ccc21`, the results for the EC50 in the data set on Human adenovirus 2 and in the data set on Vaccinia virus [2] were over 100 µM and 15 µM, respectively. Further, in data set [1], the MCC at 72 h was over 100 µM.
As to `Cn1c(=O)n(O)c(=O)c2cc(-c3cn(Cc4ccccc4)nn3)ccc21`, the EC50 in the data set on Human adenovirus 2 and in the data set with Vaccinia virus [2] was over 100 µM in each case. In addition, in data set [1], the MCC at 72 h is over 100 µM.
Consider `Cn1c(=O)n(O)c(=O)c2cc(-c3cn(Cc4c(Cl)cccc4Cl)nn3)ccc21`, for which the EC50 in the data set on Human adenovirus 2 and with Vaccinia virus [2] was over 100 µM each time. For the same molecule, in data set [1], the MCC at 72 h was over 100 µM.
With `CCn1c(=O)n(O)c(=O)c2cc(-c3cn(Cc4ccc(OC)cc4)nn3)ccc21`, the results for the 50% effective concentration (EC50) in the data set on Human adenovirus 2 and with Vaccinia virus [2] were 6.2 µM and over 100 µM, respectively. Moreover, the MCC at 72 h in data set [1] is over 100 µM.
For the molecule `Cn1c(=O)n(O)c(=O)c2cc(-c3cn(Cc4ccc(F)cc4)nn3)ccc21`, the EC50 in the data set with Human adenovirus 2 and in the data set with Vaccinia virus [2] was over 100 µM throughout. Besides, the MCC at 72 h in data set [1] is over 100 µM.
As for `COc1ccc(Cn2cc(-c3ccc4c(c3)c(=O)n(O)c(=O)n4C)nn2)cc1`, the values for the EC50 in the data set on Human adenovirus 2 and in the data set with Vaccinia virus [2] were 12 µM and over 100 µM, respectively. Moreover, the MCC at 72 h in data set [1] is over 100 µM.
As to `Nc1ccn(C[C@@H](CO)OCP(=O)(O)O)c(=O)n1` [CIDOFOVIR], the EC50 in the data set on Human adenovirus 2 stood at 10 µM; with Vaccinia virus [2] it was 25 µM. The MCC at 72 h in data set [1] was over 250 µM.
Turning to `CCn1c(=O)n(O)c(=O)c2cc(-c3cn(Cc4cccc(F)c4)nn3)ccc21`, the EC50 with Human adenovirus 2 was 13 µM; in the data set with Vaccinia virus [2], over 100 µM. In addition, the MCC at 72 h in data set [1] was over 100 µM.
